ChEMBL document CHEMBL1127506, “Novel ligands specific for mitochondrial benzodiazepine receptors: 6-arylpyrrolo[2,1-d][1,5]benzothiazepine derivatives. Synthesis, structure-activity relationships, and molecular modeling studies” (J Med Chem, 1994)
pIC50: −log10 of the molar value.

Experiments:
[1] = target: T1, Translocator protein (Rattus norvegicus, UniProt P16257); experiment: Displacement of [3H]-PK 11195 from peripheral (mitochondrial) benzodiazepine receptor
[2] = target: T1, Translocator protein; experiment: Displacement of [3H]-PK 11195 from peripheral (mitochondrial) benzodiazepine receptor (inactive)
How it was run: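 Male CD rat cortex (about 150 g) homogenized in ice-cold 50 mM PBS, pH 7.4, spun at 50000g for 10 min, and washed three times. 10 mg original wet tissue incubated with 1 nM [3H]PK 11195 and 8–12 drug concentrations (highest 10^-5 M) for 120 min at 4 °C. Nonspecific binding with 1 μM PK 11195. GF/B filtration, scintillation counting, triplicate points, IC50 by nonlinear curve fitting.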

T1 sequence (P16257 whole entry, looked up): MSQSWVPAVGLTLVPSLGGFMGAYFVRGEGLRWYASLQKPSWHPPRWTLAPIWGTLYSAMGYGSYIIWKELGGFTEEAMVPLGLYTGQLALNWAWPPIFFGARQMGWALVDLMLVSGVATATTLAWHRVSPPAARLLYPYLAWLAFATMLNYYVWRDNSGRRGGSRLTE

Row | Compound | pIC50 [1] | IC50 [2]
1 | CC(=O)OC1=C(c2ccccc2)[S+]([O-])c2ccccc2-n2cccc21 (centres undefined) | 6.16 | –
2 | COc1ccc(C2=C(OC(=O)c3c(OC)cc(OC)cc3OC)c3cccn3-c3cc(Cl)ccc3S2)cc1 | – | Not Active
3 | CCCC(=O)OC1=C(c2ccc(OC)cc2)[S+]([O-])c2ccccc2-n2cccc21 (centres undefined) | 6.57 | –
4 | CCC(=O)OC1=C(c2ccccc2)Sc2ccc(Cl)cc2-n2cccc21 | 6.09 | –
5 | CCC(=O)OC1=C(c2ccc(OC)cc2)Sc2ccccc2-n2cccc21 | 7.52 | –
6 | CCC(=O)OC1=C(c2ccc(OC)cc2)Sc2ccc(Cl)cc2-n2cccc21 | 6.31 | –
7 | COc1ccc(C2=C(OC(=O)c3ccncc3)c3cccn3-c3ccccc3S2)cc1 | – | Not Active
8 | O=C1c2cccn2-c2ccccc2[S+]([O-])C1c1ccccc1 (centres undefined) | 4.83 | –
9 | COc1ccc(C2Sc3ccc(C(F)(F)F)cc3-n3cccc3C2=O)cc1 (centres undefined) | 5.21 | –
10 | CC(=O)OC1=C(c2ccccc2)Sc2cc(Cl)ccc2-n2cccc21 | 6.64 | –
11 | CN(C)C(=O)OC1=C(c2ccccc2)Sc2ccccc2-n2cccc21 | 8.05 | –
12 | CC(=O)OC1=C(c2ccccc2)Sc2ccccc2-n2cccc21 | 7.70 | –
13 | COc1ccc(C2=C(OC(=O)N(C)C)c3cccn3-c3cc(C(F)(F)F)ccc3S2)cc1 | 6.54 | –
14 | CCC(=O)OC1=C(c2ccc(OC)cc2)Sc2ccc(C(F)(F)F)cc2-n2cccc21 | 5.53 | –
15 | CCCC(=O)OC1=C(c2ccc(OC)cc2)Sc2ccccc2-n2cccc21 | 7.55 | –
16 | O=C1CSc2ccccc2-n2cccc21 | < 4.85 | –
17 | COc1ccc(C2=C(OC(=O)c3c(OC)cc(OC)cc3OC)c3cccn3-c3cc(C(F)(F)F)ccc3S2)cc1 | – | Not Active
18 | COc1ccc(C2Sc3ccccc3-n3cccc3C2=O)cc1 (centres undefined) | 5.68 | –
19 | CCCCC(=O)OC1=C(c2ccccc2)Sc2ccccc2-n2cccc21 | 7.32 | –
20 | COc1ccc(C2C(=O)c3cccn3-c3ccccc3[S+]2[O-])cc1 (centres undefined) | 4.64 | –
21 | COc1ccc(C2=C(OC(=O)N(C)C)c3cccn3-c3ccccc3S2)cc1 | 8.05 | –
22 | CC(=O)OC1=C(c2ccccc2)Sc2c(Cl)cccc2-n2cccc21 | 8.10 | –
23 | COc1ccc(C2=C(OS(C)(=O)=O)c3cccn3-c3ccccc3S2)cc1 | 7.02 | –
24 | COc1ccc(C2=C(OC(=O)c3cccnc3)c3cccn3-c3ccccc3S2)cc1 | – | Not Active

The next lines start with the values.

Row | pIC50 [1] | IC50 [2] | Compound
25 | 7.70 | – | COc1ccc(C2=C(OC(C)=O)c3cccn3-c3cccc(Cl)c3S2)cc1
26 | 5.34 | – | COc1ccc(C2=C(OC(C)=O)c3cccn3-c3cc(C(F)(F)F)ccc3S2)cc1
27 | 6.62 | – | COc1ccc(C2=C(OC(C)=O)c3cccn3-c3ccc(Cl)cc3S2)cc1
28 | 7.17 | – | CCC(=O)OC1=C(c2ccccc2)Sc2ccccc2-n2cccc21
29 | 7.66 | – | CCCC(=O)OC1=C(c2ccccc2)Sc2ccccc2-n2cccc21
30 | 5.94 | – | CC(=O)OC1=C(c2ccccc2)S(=O)(=O)c2ccccc2-n2cccc21
31 | 5.91 | – | O=C1c2cccn2-c2ccccc2SC1c1ccccc1 (centres undefined)
32 | – | Not Active | COc1ccc([C@H]2Sc3ccccc3-n3cccc3[C@H]2OC(C)=O)cc1
33 | 6.19 | – | COc1ccc(C2=C(OC(C)=O)c3cccn3-c3ccccc3S2(=O)=O)cc1
34 | – | Not Active | COc1ccc(C2=C(OC(=O)c3c(OC)cc(OC)cc3OC)c3cccn3-c3ccccc3S2)cc1
35 | 6.77 | – | COc1ccc(C2=C(OC(=O)N(C)C)c3cccn3-c3cc(Cl)ccc3S2)cc1
36 | 5.85 | – | COc1ccc(C2Sc3ccc(Cl)cc3-n3cccc3C2=O)cc1 (centres undefined)
37 | 5.74 | – | COc1ccc(C2=C(OC(C)=O)c3cccn3-c3cc(OC)ccc3S2)cc1
38 | 6.25 | – | CC(=O)OC1=C(c2ccccc2)Sc2ccc(Cl)cc2-n2cccc21
39 | 7.22 | – | CS(=O)(=O)OC1=C(c2ccccc2)Sc2ccccc2-n2cccc21
40 | 5.68 | – | COc1ccc(C2=C(OC(C)=O)c3cccn3-c3ccccc3[S+]2[O-])cc1 (centres undefined)
41 | 7.47 | – | COc1ccc(C2=C(OC(C)=O)c3cccn3-c3ccccc3S2)cc1
42 | – | Not Active | O=C1c2cccn2-c2ccccc2S(=O)(=O)C1c1ccccc1 (centres undefined)
43 | 6.19 | – | COc1ccc(C2=C(OC(C)=O)c3cccn3-c3cc(Cl)ccc3S2)cc1
44 | 7.64 | – | CCCCCC(=O)OC1=C(c2ccccc2)Sc2ccccc2-n2cccc21
